The values that follow come from ChEMBL document CHEMBL2177000, “Pharmacokinetic optimization of class-selective histone deacetylase inhibitors and identification of associated candidate predictive biomarkers of hepatocellular carcinoma tumor response” (J Med Chem, 2012).

Activity calls are given as the source filed them. No cut-off for these calls is given here.

Data set [1] relates to Mus musculus. Description: Inhibition of Class 1 histone deacetylase in human Bel7404 cells xenografted BALB/C mouse assessed as induction of histone H3 acetylation at 50 mg/kg, po qd for 4 weeks by Western blot method. To be noted: Bel-7404. (Xenograft models place foreign cells or tissue in a host animal.)
The next data set deals with Homo sapiens. The data set can be described thus: Antitumor activity against treatment non-responding human hepatocellular carcinoma patient tumor xenografted in BALB/C mouse assessed as tumor growth inhibition at 100 mg/kg, po administered every other day for 4 weeks. In kind it is functional, organism-based. The arrangement: dose 100 mg/kg. Put shortly:
(§1)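 Tumor fragments (3×3×3 mm3) from HCC patients implanted subcutaneously in right flank of female BALB/c nu/nu mice (6−7 weeks). At about 200 (150−250) mm3, randomized (n = 10 per arm); Q2D PO 100 mpk in 15% Kleptose pH 4.5 tartaric buffer, about four weeks; caliper tumor volume three times weekly.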

For data set [2], the system named is Mus musculus. Description: Inhibition of Class 1 histone deacetylase in human Bel7404 cells xenografted BALB/C mouse assessed as induction of histone H3 acetylation at 100 mg/kg, po administered every other day for 4 weeks by Western blot method. To be noted: Bel-7404.
Data set [3] relates to Mus musculus. The data set can be described thus: Up-regulation of HIC1 gene expression in human hepatocellular carcinoma patient tumor xenografted in BALB/C mouse at 100 mg/kg, po administered every other day for 4 weeks by […]. In kind it is functional, organism-based. The arrangement: dose 100 mg/kg. Put shortly: (§2)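 Patient HCC tumor fragments (3 × 3 × 3 mm3) implanted subcutaneously in female BALB/c nu/nu mice; at ~200 (150−250) mm3 dosed orally Q2D 100 mpk in 15% Kleptose pH 4.5 tartaric buffer for about four weeks. Tumor RNA (TRIzol, DNase I) run on 22-gene qRT-PCR array, normalized to GAPDH/β-glucuronidase by ΔCt, fold change versus day 0.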

The next data set has as its system SGC-7901. Description: Induction of cell cycle arrest in human SGC7901 cells assessed as accumulation at G1/G2 phase incubated for 24 hrs by flow cytometry. The data set is classed as functional, cell-based. Put shortly:
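SGC-7901 cells (1 × 10^5, about 50% confluent) treated 24 h with a concentration series; fixed in chilled 70% ethanol 1 h at 4 °C, stained 1 h at room temperature with propidium iodide (50 μg/mL) plus RNase A and 0.05% Triton X-100; analysed by flow cytometry.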
(A flow cytometer gives signals particle by particle.)

For data set [4], the system named is Mus musculus. The data set can be described thus: Up-regulation of CDKN2B gene expression in human hepatocellular carcinoma patient tumor xenografted in BALB/C mouse at 100 mg/kg, po administered every other day for 4 weeks by […]. In kind it is functional, organism-based. The arrangement: dose 100 mg/kg. The gist of the method: as §2
Data set [5] relates to Mus musculus. Description: Up-regulation of CEBPA gene expression in human hepatocellular carcinoma patient tumor xenografted in BALB/C mouse at 100 mg/kg, po administered every other day for 4 weeks by […]. The data set is classed as functional, organism-based. The arrangement: dose 100 mg/kg. The gist of the method: as §2
Data set [6] deals with Mus musculus. The data set can be described thus: Up-regulation of TFPI2 gene expression in human hepatocellular carcinoma patient tumor xenografted in BALB/C mouse at 100 mg/kg, po administered every other day for 4 weeks by […]. The data set is classed as functional, organism-based. The arrangement: dose 100 mg/kg. The gist of the method:
as §2

For data set [7], the system named is Mus musculus. Description: Up-regulation of PYCARD gene expression in human hepatocellular carcinoma patient tumor xenografted in BALB/C mouse at 100 mg/kg, po administered every other day for 4 weeks by […]. The arrangement: dose 100 mg/kg. The data set is classed as functional, organism-based. The gist of the method: as §2
In data set [8] the test system is Mus musculus. The data set can be described thus: Up-regulation of CCND2 gene expression in human hepatocellular carcinoma patient tumor xenografted in BALB/C mouse at 100 mg/kg, po administered every other day for 4 weeks by […]. In kind it is functional, organism-based. The arrangement: dose 100 mg/kg. Put shortly:
as §2

The test system of data set [9] is Mus musculus. The data set can be described thus: Up-regulation of CACNA1G gene expression in human hepatocellular carcinoma patient tumor xenografted in BALB/C mouse at 100 mg/kg, po administered every other day for 4 weeks by […]. In kind it is functional, organism-based. The arrangement: dose 100 mg/kg. Put shortly: as §2
Data set [10] in a line: Volume of distribution at steady state in BALB/C mouse at 10 mg/kg, po or 2 mg/kg, iv by LC-MS/MS method. The arrangement: unit not given here. In kind it is ADME, organism-based. To be noted: in vivo, read-out: Vdss. The gist of the method:
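Single-dose PK: iv bolus 2 mg/kg in 5% DMSO/40% PEG400/55% saline and/or oral gavage 10 mg/kg as 0.445% microcrystalline cellulose microsuspension; BALB/C nude mice (15−20 g, N = 16 per arm) or male Sprague−Dawley rats (250 ± 20 g, N = 3). Blood at eight (po) or nine (iv) time points into sodium heparin, plasma by LC-MS/MS, noncompartmental analysis.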

Data set [11] in a line: Clearance in mouse liver microsomes at 1 uM incubated for 10 mins by LC-MS/MS method. In kind it is ADME, Microsome. The gist of the method:
(§3)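 Liver microsomes (human or mouse, 0.5 mg/mL) in 100 mM potassium phosphate pH 7.4 with 1 μM compound, prewarmed 10 min at 37 °C, started with NADPH (10 mM); stopped at 0, 3, 6, 9, 15, 30 min with ice-cold methanol containing tolbutamide internal standard; LC-MS/MS. Hepatic clearance (mL/min/kg) calculated from intrinsic clearance.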
(In general: Liver microsomes are a subcellular fraction often used to study metabolism.)

Data set [12] is described as follows: Clearance in human liver microsomes at 1 uM incubated for 10 mins by LC-MS/MS method. The data set is classed as ADME, Microsome. The gist of the method:
as §3

Data set [13] relates to Mus musculus. The data set can be described thus: Oral bioavailability in BALB/C mouse at 10 mg/kg by LC-MS/MS method. In kind it is ADME, organism-based. Particulars: in vivo. The gist of the method: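 Bioavailability from single-dose iv (2 mg/kg, 5% DMSO/40% PEG400/55% saline) and oral gavage (10 mg/kg, 0.445% microcrystalline cellulose microsuspension) studies in BALB/C nude mice (N = 16 per arm); plasma at eight (po) or nine (iv) time points, LC-MS/MS, noncompartmental analysis.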

Data set [14] deals with Mus musculus. Description: Half life in BALB/C mouse at 10 mg/kg, po or 2 mg/kg, iv by LC-MS/MS method. The data set is classed as ADME, organism-based. To be noted: in vivo. Put shortly:
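Female-unspecified BALB/C nude mice (15−20 g, N = 16 per arm); iv bolus 2 mg/kg in 5% DMSO/40% PEG400/55% saline and/or oral gavage 10 mg/kg as 0.445% microcrystalline cellulose microsuspension. Blood sampled at nine (iv) or eight (po) time points into sodium heparin tubes; plasma by LC-MS/MS; noncompartmental analysis.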

Data set [15] has as its system Mus musculus. The data set can be described thus: Toxicity in human Bel7404 cells xenografted BALB/C mouse assessed as body weight loss at 50 mg/kg, po qd for 4 weeks. Particulars: in vivo, 672 h.
Data set [16] has as its system SMMC-7721. Description: Induction of apoptosis in human SMMC-7721 cells assessed as necrotic cell level at 5 uM incubated for 48 hrs by FITC/Annexin V staining based flow cytometry (reference value: 2.31%).
For data set [17], the system named is SMMC-7721. Description: Induction of apoptosis in human SMMC-7721 cells assessed as late apoptotic cell level at 5 uM incubated for 48 hrs by FITC/Annexin V staining based flow cytometry (reference value: 6.08%).
Data set [18] can be described thus: Antitumor activity against treatment responding human hepatocellular carcinoma patient tumor xenografted in BALB/C mouse assessed as tumor growth inhibition at 100 mg/kg, po administered every other day for 4 weeks. In kind it is functional. Particulars: 672 h, read-out: TGI. The gist of the method: as §1
Data set [19] deals with SMMC-7721. The data set can be described thus: Induction of apoptosis in human SMMC-7721 cells assessed as early apoptotic cell level at 5 uM incubated for 48 hrs by FITC/Annexin V staining based flow cytometry (reference value: 2.61%).

`CN1C[C@H](C(=O)Nc2ccc(Cl)cc2)[C@@H](c2ccc(/C=C/C(=O)Nc3ccccc3N)cc2)C1` [listing 1 of 2 here]: the inhibition result in the data set on Mus musculus [1] and in the data set on Mus musculus [2] was “Active” throughout. The TGI entry in the data set with Homo sapiens is “inactive”. Besides, the result in the data set on Mus musculus [3], in the data set on Mus musculus [6] and with Mus musculus [7] was inactive. Moreover, the Activity result in the data set on SGC-7901 was “Dose-dependent effect”. Further, the outcome in the data set on Mus musculus [4], with Mus musculus [5], in the data set with Mus musculus [8] and in the data set on Mus musculus [9] was Active.
In the case of `CN1C[C@H](C(=O)Nc2ccc(Cl)cc2)[C@@H](c2ccc(/C=C/C(=O)Nc3ccccc3N)cc2F)C1` (racemic), the Vd in data set [10] stood at 3. Moreover, the values for the CLhep predicted at 1 µM in data set [11] and in [12] were 36 mL/min/kg and 14 mL/min/kg, respectively.
The compound `CN1C[C@H](C(=O)Nc2ccc(Cl)cc2)[C@@H](c2ccc(/C=C/C(=O)Nc3ccccc3N)cc2)C1` [listing 2 of 2 here] had a F in the data set on Mus musculus [13] of 100%. The t1/2 with Mus musculus [14] came out at 3.4 h. Further, the Activity in the data set with Mus musculus [15] is under 10%; with SMMC-7721 [16], 15.41%; in the data set with SMMC-7721 [17], 36.17%; in the data set with SMMC-7721 [19] it was 3.56%. Further, the inhibition in vivo at 100 mg/kg in data set [18] turned out to be 50%.
